Measured values gathered from unrelated publications.
ALDH2: Aldehyde dehydrogenase, mitochondrial (ALDH2, Homo sapiens, UniProt P05091)
STK38L: Serine/threonine-protein kinase 38-like (STK38L, Homo sapiens, UniProt Q9Y2H1)

CCSC(=O)N1CCCCCC1  kinact/KI (ALDH2; enzyme activity, inhibitor): 76 M⁻¹ s⁻¹
Cc1nn(C)cc1-c1nc2c(N3CCN(Cc4ccc(Cl)cc4)CC3)c(Cl)cnc2[nH]1  remaining binding (Receptor tyrosine-protein kinase erbB-3 (ERBB3, Homo sapiens, UniProt P21860); binding, competition with immobilised ligand; 1 µM): 95%
Nc1ncc(-c2nc(N3CCOCC3)nc(N3CCOCC3)n2)c(C(F)F)n1  remaining binding (Cyclin-dependent kinase 3 (CDK3, Homo sapiens, UniProt Q00526); binding, competition with immobilised ligand; 10 µM): 88%
CC[C@]1(O)C[C@H]2CN(CCc3c([nH]c4ccccc34)[C@@](C(=O)OC)(c3cc4c(cc3OC)N(C=O)[C@H]3[C@@](O)(C(=O)OC)[C@H](OC(C)=O)[C@]5(CC)C=CCN6CC[C@]43[C@@H]65)C2)C1  remaining activity (Organic cation/carnitine transporter 2 (SLC22A5, Homo sapiens, UniProt O76082); transporter uptake, inhibitor; HEK293; 100 µM): 33.6%
COc1cc(Nc2ncc(F)c(Nc3ccc4c(n3)NC(=O)C(C)(C)O4)n2)cc(OC)c1OC  inhibition (STK38L; binding; 10 µM): 48%
C#Cc1n[nH]c2c(-c3cn([C@@H](C)c4ccccc4)c(=O)[nH]c3=O)cc(F)cc12  inhibition (Serine/threonine-protein kinase Sgk1 (SGK1, Homo sapiens, UniProt O00141); enzyme activity, inhibitor; 0.1 µM): -1.8%
CCCCCCCCCCCCCC(=O)O[C@@H]1[C@@H](C)[C@@]2(O)[C@@H](C=C(CO)C[C@]3(O)C(=O)C(C)=C[C@@H]23)[C@@H]2C(C)(C)[C@]12OC(C)=O  Emax (Adenosine receptor A2b (Adora2b, Rattus norvegicus, UniProt P29276); cAMP, agonist; H9c2): 19.6%
c1ccc(C(NCCNC(c2ccccc2)c2ccccc2)c2ccccc2)cc1  inhibition (Collagenase 3 (MMP13, Homo sapiens, UniProt P45452); enzyme activity, inhibitor; 10 µM): -10%
O=c1ccc2ccc3occc3c2o1  activity vs control (ALDH2; enzyme activity, inhibitor, absorbance; 10 µM): 95.2%
CCN(CC)CCCC[C@H](NC(=O)[C@H](CC(C)C)NC(=O)[C@H](C)NC(=O)[C@H](Cc1ccccc1)NC(=O)c1ccc(C(C)(C)C)cc1)C(=O)N[C@@H](CO)C(=O)OC  ΔTm (Protein polybromo-1, bromodomain (PBRM1, Homo sapiens, UniProt Q86U86); thermal stability, DSF; 25 µM): -0.15 °C
C#Cc1n[nH]c2c(-c3cn([C@@H](C)c4ccccn4)c(=O)[nH]c3=O)cc(F)cc12  inhibition (Serine/threonine-protein kinase PAK 4 (PAK4, Homo sapiens, UniProt O96013); enzyme activity, inhibitor; 0.1 µM): 0.2%
CC1CCCN(c2ncc(Cl)c(Nc3ccc4c(c3)n(CCC(C)(C)O)c(=O)n4C)n2)C1 (stereo not shown)  Dmax (B-cell lymphoma 6 protein (BCL6, Homo sapiens, UniProt P41182); protein level, degrader; SU-DHL-4): 85%
COc1ncccc1-c1cnn2ccc(N3CCN(C(=O)OC(C)C)CC3)nc12  remaining binding (STK38L; binding, competition with immobilised ligand; 1 µM): 100%
